This note sets out measurements from the RNAGym collection of RNA variant scans (doi:10.1126/science.aae0568).

Fewer inactive variants are shown than the library holds. Bounds are passed on as bounds.

Sequences and labels used below:
B1: tRNA (parent)
chain: GUUCCGUUGGCGUAAUGGUAACGCGUCUCCCUCCUAAGGAGAAGACUGCGGGUUCGAGUCCCGUACGGAACG

The data set covers variants of B1. In words: yeast fitness relative to wild type (ratio to wild type); higher = fitter; tRNA-Arg(CCU), competitive growth, 37 C, YPD. A digest of the protocol: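 For this measurement, the tRNA-Arg(CCU) gene was varied by chemical synthesis at a 3% per-site mutation rate across 69 sites, and each variant was placed at the native genomic locus in Saccharomyces cerevisiae. The pooled strains went through a 24-hour competition in YPD at 37°C in six parallel replicates, with amplicons from start and end populations read by 100-nucleotide paired-end sequencing. Darwinian fitness relative to wild type followed from the change in each genotype's frequency. Genotypes needed ≥ 100 starting reads, and estimates < 0.5 were set to 0.5.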
Consider G17A C22A A45C C46U, for which the yeast fitness is 0.578.

With U16C A42G G67A, the yeast fitness is no more than 0.5.

Turning to G17A A37C, the yeast fitness is 0.681.

In the case of U16C A37G A42C A69U, the yeast fitness is no more than 0.5.

Regarding U16A U35C, the yeast fitness was 0.91.

Consider G17A C22U C27A C30G, for which the yeast fitness is no more than 0.5.

For G17A C22G C29U G51C C55G, the yeast fitness is no more than 0.5.

U16C C22A U53C: the yeast fitness came to 0.629.

In the case of U16C G17C C22G, the yeast fitness is 0.534.

Regarding U16G U19A G23C C49U, the yeast fitness was no more than 0.5.

As to G17A A69C, the yeast fitness came to 0.721.

G17A A69G: the yeast fitness stood at 0.813.

U16C A21C C22U: the yeast fitness was no more than 0.5.

In the case of U16G C60A, the yeast fitness is 0.606.

For U16A G52A A57C, the yeast fitness was 0.571.

For U16A U47C A70G, the yeast fitness came out at 0.78.

On to U16C G18A C34G G39A C62G, for which the yeast fitness is no more than 0.5.

U16G G39C G56C: the yeast fitness was no more than 0.5.

Take U16G C66U: the yeast fitness came to 0.875.

Turning to U16A U35C A45G G56C, the yeast fitness is 0.602.

Take U16A U32C A37U C49G G63A A70U: the yeast fitness is no more than 0.5.

Turning to U16C C31A G51A, the yeast fitness is no more than 0.5.

As for U16A U54C, the yeast fitness was found to be 0.849.

For the variant G17A, the yeast fitness stood at 0.835.

Regarding U16A G18C U26A U47C A65C, the yeast fitness was no more than 0.5.

G17A A21G U28G: the yeast fitness was found to be 0.608.

Consider U16C C24G C30G A36U C66U, for which the yeast fitness was no more than 0.5.

For the variant U16C C34G C55U, the yeast fitness is no more than 0.5.

For G17A C29U C34A, the yeast fitness was no more than 0.5.

Consider G17A C22G U28A C31G C55A G68C, for which the yeast fitness was no more than 0.5.

Turning to U16G C29U C31A C46U, the yeast fitness came to 0.716.

Regarding U16C U32C C49A, the yeast fitness was 0.617.

As to U16G C31U A42U, the yeast fitness came to 0.522.

With U16G C22A C62A, the yeast fitness was no more than 0.5.

As to U16C A20U C24U A65U, the yeast fitness is no more than 0.5.

With U16C G52A G56A, the yeast fitness came out at 0.69.

Take U16C A21G: the yeast fitness worked out at 0.91.

As for G17A A20G C27G A36C A65U, the yeast fitness is no more than 0.5.

U16G A20U C60G: the yeast fitness is no more than 0.5.

Take U16C C31A A42U C62G A70C: the yeast fitness was no more than 0.5.

For the variant U16G C66U A69C, the yeast fitness was 0.728.

As to G17A C30A, the yeast fitness worked out at 0.71.

On to U16A U53A A57G, for which the yeast fitness is no more than 0.5.

Turning to U16C U19G C27G C34U A40U U53A A70U, the yeast fitness is 0.674.

On to U16G A36C G39C G63A A65U, for which the yeast fitness was no more than 0.5.

On to U16C G18A C24G A45U U47C, for which the yeast fitness is no more than 0.5.

Take G17A C24U: the yeast fitness was 0.778.

Consider U16A G41C A45C, for which the yeast fitness was no more than 0.5.

On to U16C C34A A37G, for which the yeast fitness was no more than 0.5.

For the variant G17A A42G, the yeast fitness turned out to be 0.732.

Turning to U16C G48C C62U A65G, the yeast fitness was no more than 0.5.

On to U16C G39C, for which the yeast fitness amounted to 0.696.

Consider U16G C30U C46G, for which the yeast fitness came to 0.541.

As for U16C C27U G63A A65G, the yeast fitness was no more than 0.5.

In the case of U16G C22A C61A, the yeast fitness was no more than 0.5.

Take G17A C24G C33U A37U: the yeast fitness was no more than 0.5.

For U16G U28C, the yeast fitness was 0.862.

In the case of U16C C29U C34U A57C U64C, the yeast fitness is no more than 0.5.

Consider G17A C22U C46U C66U A70C, for which the yeast fitness is no more than 0.5.

Consider G17A C30G G67C, for which the yeast fitness is no more than 0.5.

For U16C G52C A70G, the yeast fitness was no more than 0.5.

As for U16A G41A, the yeast fitness came to 1.1.

As to U16C A36C, the yeast fitness worked out at 0.675.

For the variant U16G C34G A37C, the yeast fitness is 0.706.

As for G17A C30U A40U A57U, the yeast fitness was no more than 0.5.

Consider U16C C34G A65U G67U, for which the yeast fitness was no more than 0.5.

Regarding G17A C31A C33U U59G A65C, the yeast fitness was no more than 0.5.

For the variant U16G C27U U28A G52C U54A C66U, the yeast fitness was no more than 0.5.

On to G17A C22U, for which the yeast fitness is 0.737.

Consider U16G C29G C46U G51C C55G, for which the yeast fitness was no more than 0.5.

For G17A C22G C33U C62A, the yeast fitness is no more than 0.5.

Consider U16G C30G C55G, for which the yeast fitness was no more than 0.5.

Turning to G17A A21G U28G C62G, the yeast fitness was no more than 0.5.

Regarding U16G A40U C62G, the yeast fitness came to 0.566.

On to U16C A69G A70G, for which the yeast fitness came out at 0.745.

For U16A U47C, the yeast fitness is 1.01.

In the case of U16C C27G G52A C60G A69U A70C, the yeast fitness is no more than 0.5.

Take U16A U32G C55G: the yeast fitness was no more than 0.5.

For U16C C27G G48C A65C, the yeast fitness is no more than 0.5.

For U16G G38C, the yeast fitness was 0.653.

Regarding U16G G41A A69U, the yeast fitness came to 0.527.

As for U16G U26A C34U G50A A69U, the yeast fitness came to 0.551.

In the case of U16A G48U, the yeast fitness amounted to 0.754.

With G17A C31G, the yeast fitness came out at 0.85.

As for G17A C31A, the yeast fitness turned out to be 0.706.

Take U16A U19G C33U A40C G41A A43C C61G: the yeast fitness was no more than 0.5.

As to U16G C34G A42G C49G C62U A69C, the yeast fitness came to 0.506.

As to U16G U53C C61G, the yeast fitness was no more than 0.5.

Consider U16C C30A C31U, for which the yeast fitness is 0.834.

On to G17A C30G A40G C60A, for which the yeast fitness is 0.678.

Regarding G17A C24U C31G A65U, the yeast fitness was no more than 0.5.

Consider U16A U19A C46U C61G, for which the yeast fitness came out at 0.571.

In the case of U16A G39A A42G C55A C62A, the yeast fitness was no more than 0.5.

Take U16C U59A: the yeast fitness is 0.852.

For the variant U16G C24U C49G C55G, the yeast fitness is no more than 0.5.

Turning to G17A C22G C27A, the yeast fitness was determined as 0.579.

U16G A20G A69C: the yeast fitness is 0.749.

Regarding U16G U28G C34U C49U G63C, the yeast fitness is no more than 0.5.

U16C U32A: the yeast fitness stood at 0.682.

Take U16C U32C: the yeast fitness is 0.918.

As for G17A A57G, the yeast fitness was found to be 0.906.

As for U16G A20U G38A, the yeast fitness worked out at 0.538.

U16C G58A U59C: the yeast fitness came out at 0.555.

In the case of U16A U28C A70C, the yeast fitness came to 0.569.

In the case of U16C C62U, the yeast fitness worked out at 1.

Take G17A C31U U35C A57G: the yeast fitness is 0.527.

As for U16C C49A, the yeast fitness turned out to be 0.731.

Consider G17A C22G C27A G63A, for which the yeast fitness was found to be 0.538.

In the case of U16C G56A G67C, the yeast fitness was found to be 0.514.

U16G C29G C49G A65U: the yeast fitness was no more than 0.5.

On to U16G A20C G67C, for which the yeast fitness was no more than 0.5.

For U16G A65U A70U, the yeast fitness is 0.64.

Take U16A G23C C27G C34A G44A: the yeast fitness was no more than 0.5.

For G17A A20G C29U C33U C60G, the yeast fitness is no more than 0.5.

For the variant U16C G58C, the yeast fitness came out at 1.06.

As for U16A G18C C31U G51C, the yeast fitness was no more than 0.5.

As for U16C C27G, the yeast fitness was 0.727.

In the case of U16G A20G, the yeast fitness stood at 1.

Consider U16G C31G C55U C61A C66U, for which the yeast fitness was no more than 0.5.

As to U16G A45U G50A A69C, the yeast fitness stood at 0.631.

As to U16G C29U C46U G67C A69U, the yeast fitness turned out to be 0.521.

G17A C22A A45C C46U C49U: the yeast fitness is no more than 0.5.

On to G17A A21C A42C, for which the yeast fitness was no more than 0.5.

Take U16G C62A: the yeast fitness is 0.643.

Regarding U16G C24U C49G C66U, the yeast fitness was no more than 0.5.

As for U16C C29U A36U A40C C46U, the yeast fitness is no more than 0.5.

Take U16C C22U A37U G67C: the yeast fitness was no more than 0.5.

Consider U16A U26A C30G U59C, for which the yeast fitness was no more than 0.5.

With U16C G18A U28A C31A U32A A57G G67A, the yeast fitness was found to be 0.962.

As for U16G G68C A69G, the yeast fitness is 0.556.

As to U16C A20U G25A U28C C30G, the yeast fitness was no more than 0.5.

Turning to U16G U59G, the yeast fitness is 0.78.

On to U16A G63A, for which the yeast fitness was 0.798.

As for G17A A20G C27G A36C, the yeast fitness was 0.609.

Take U16A U28C U47C: the yeast fitness stood at 0.79.

Regarding U16C U28C, the yeast fitness turned out to be 0.859.

Turning to U16C U47A G68A, the yeast fitness was no more than 0.5.

With U16G A36G A65G, the yeast fitness is no more than 0.5.

Consider U16C G50C C66U, for which the yeast fitness worked out at 0.584.

Take U16G U26G A36G G68C: the yeast fitness is 0.629.

U16C G51A: the yeast fitness stood at 0.633.

U16G A57G C62G C66U: the yeast fitness turned out to be 0.517.

As to U16C C22A C30U C31G, the yeast fitness is no more than 0.5.

In the case of U16C G48A A70U, the yeast fitness stood at 0.798.

Consider G17A A37C C55U, for which the yeast fitness was 0.56.

As to U16C A40C A57U G68A, the yeast fitness worked out at 0.641.

With U16C C34G G51A, the yeast fitness amounted to 0.534.

Turning to U16C C24U C30U C66U, the yeast fitness is no more than 0.5.

Regarding U16G C29U C30U, the yeast fitness was no more than 0.5.

In the case of U16A U32A A40C U53A, the yeast fitness was determined as 0.551.

Turning to G17A C24G C27G C62U G67A, the yeast fitness was no more than 0.5.

Turning to U16G A21U C34G A40U, the yeast fitness stood at 0.624.

As to U16C U47C C60U C62A, the yeast fitness was no more than 0.5.

Take G17A C24U C34A A40G C61U A69U: the yeast fitness is no more than 0.5.

For the variant U16A G41A A70U, the yeast fitness turned out to be 0.666.

Turning to U16C A69U, the yeast fitness is 0.998.

Take G17A C29G A45G C61U: the yeast fitness is no more than 0.5.

Turning to G17A C31A G68C, the yeast fitness was no more than 0.5.

U16C C49G C62U: the yeast fitness was determined as 0.528.

As for U16G G41C A45U G51A C61U A70C, the yeast fitness is 0.639.

As to G17A C29U G67A, the yeast fitness was found to be 0.553.

As to U16A U26A C49G C61A, the yeast fitness turned out to be 0.586.

For U16C G17C G38C C46U G58C, the yeast fitness was 0.64.

Consider U16C C31A C34U A69C, for which the yeast fitness is no more than 0.5.

With U16C C30U, the yeast fitness is 0.893.

With G17A A70C, the yeast fitness stood at 0.842.

As to G17A A70G, the yeast fitness is 0.866.
